Laboratory results reported in ChEMBL document CHEMBL1157933, “The anti-cancer, anti-inflammatory and tuberculostatic activities of a series of 6,7-substituted-5,8-quinolinequinones” (Bioorg Med Chem, 2010).
pIC50: −log10 of the molar value.

How the values were obtained:
HL-60 = assay: Antiproliferative activity against human HL60 cells after 48 hrs by MTT assay; assay type: functional, cell-based; details: HL-60, 48 h
[1] = Antiproliferative activity against human T cells after 48 hrs by MTT assay; assay type: cell-based; details: T-cell
Outline: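 Healthy-donor PBMC (Ficoll-hypaque) activated 2 days with CD2/CD3/CD28-loaded anti-biotin beads, then expanded 2–4 days with 20 U/mL IL-2. Cells plated at 0.2 × 10^6 cells/mL in complete RPMI with varied compound concentrations for 48 h at 37 °C; MTT 2 h, SDS/DMF lysis overnight, absorbance 570 nm. Triplicate, mean reported.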

[2] = Antiinflammatory activity in human neutrophils assessed as inhibition of PMA-induced superoxide production after 20 mins by WST1 assay; assay type: functional, cell-based; details: Neutrophil

Compound	pIC50 (HL-60)	pIC50 [1]	pIC50 [2]
Cc1ccc(S(=O)(=O)C2=C(S(=O)(=O)c3ccc(C)cc3)C(=O)c3ncccc3C2=O)cc1	4.21	4.39	< 3.70
O=C1C(Cl)=C(NCCBr)C(=O)c2ncccc21	5.92	5.60	4.68
O=C1C(NCCCl)=C(Cl)C(=O)c2ncccc21	5.79	5.64	4.43
O=C1C(Cl)=C(NCCCl)C(=O)c2ncccc21	5.71	5.64	4.51
Cc1ccc2c(n1)C(=O)C(Cl)=C(NCCBr)C2=O	5.89	5.65	4.47
Cc1ccc2c(n1)C(=O)C(NCCBr)=C(Cl)C2=O	5.92	5.80	4.14
CNC1=C(SC)C(=O)c2cccnc2C1=O	5.10	5.12	< 3.70
CNC1=C(Sc2ccccc2)C(=O)c2ncccc2C1=O	5.10	4.91	< 3.82
CNC1=C(Sc2ccccc2)C(=O)c2cccnc2C1=O	5.23	5.16	4.03
CNC1=C([S+](C)[O-])C(=O)c2ncccc2C1=O (stereo not drawn)	4.92	4.93	< 3.70
Cc1ccc2c(n1)C(=O)C(Cl)=C(Cl)C2=O	4.73	4.35	5.47
O=C1c2cccnc2C(=O)C2SCCNC12 (stereo not drawn)	5.37	5.23	< 3.70
O=C1C2=C(NCCS2)C(=O)c2ncccc21	5.45	5.22	< 3.70
C[S+]([O-])C1=C(N)C(=O)c2cccnc2C1=O (stereo not drawn)	5.89	5.71	< 3.70
CNC1=C(Cl)C(=O)c2cccnc2C1=O	5.37	5.28	4.39
CSC1=C(N)C(=O)c2cccnc2C1=O	5.12	5.08	< 3.82
CNC1=C(SC)C(=O)c2ncccc2C1=O	5.46	4.71	< 3.70
CSC1=C(SC)C(=O)c2ncccc2C1=O	5.91	5.77	6.96
O=C1C(NCCBr)=C(Cl)C(=O)c2ncccc21	5.78	5.59	4.70
O=C1C(NC(c2ccccc2)c2ccccc2)=C(Cl)C(=O)c2ncccc21	5.61	5.59	4.47
CNC1=C(Cl)C(=O)c2ncccc2C1=O	5.61	5.45	4.10
CNC1=C([S+](C)[O-])C(=O)c2cccnc2C1=O (stereo not drawn)	4.48	4.87	< 3.70
CS(=O)(=O)C1=C(N)C(=O)c2cccnc2C1=O	5.34	4.71	< 3.70
Cc1ccc(S(=O)(=O)C2=C(Cl)C(=O)c3ncccc3C2=O)cc1	4.42	4.45	< 3.70
O=C1C(Sc2ccccc2)=C(Sc2ccccc2)C(=O)c2ncccc21	5.43	5.11	4.61
Oc1c(Sc2ccccc2)c(Sc2ccccc2)c(O)c2ncccc12	5.16	5.00	5.64
